Results: ChEMBL document CHEMBL1123227, “Tricyclic epines. Novel (E)- and (Z)-11H-dibenz[b,e]azepines as potential central nervous system agents. Variation of the basic side chain” (1986)

How the values were obtained:
Type in all cases: functional
Mus musculus [1] = species: Mus musculus; assay: Anticholinergic activity in mice.
Summary of the method: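 Groups of 10 female NMRI mice received a lethal dose of physostigmine (0.825 mg/kg sc). Test substances were given orally 30 min before the physostigmine.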

Mus musculus [2] = species: Mus musculus; assay: Sedative activity in mice
Mus musculus [3] = species: Mus musculus; assay: Sedative activity relative with respect to clozapine.
Mus musculus [4] = species: Mus musculus; assay: Anticholinergic activity relative with respect to clozapine.
Rattus norvegicus [5] = species: Rattus norvegicus; assay: Compound was tested or the anti-tryptamine activity in rats
Summary of the method: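 Rats were challenged with tryptamine hydrochloride (16 mg/kg iv), with test substances given ip 30 min beforehand. Activity was scored as absence of clonic front paw movements over a 5 min observation after tryptamine. ED50 was the dose preventing the symptom in half the animals, determined by Probit analysis.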

Rattus norvegicus [6] = species: Rattus norvegicus; assay: Compound was tested or the anti-tryptamine activity in rats relative with respect to clozapine.
Summary of the method: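 Rats dosed ip 30 min before tryptamine hydrochloride 16 mg/kg iv. Effect means front paw clonic movements absent over 5 min observation after tryptamine. ED50 is the dose preventing the symptom in half the animals (Probit analysis); relative activity referenced to clozapine.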

Oryctolagus cuniculus = species: Oryctolagus cuniculus; assay: Compound was tested for the muscle-relaxing activity in rabbits
Summary of the method: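 Muscle electrical activity during contraction was recorded and pulses were counted. A 5 s extension was repeated every 1 min. Once pulse counts were constant (control value), the substance was given iv, and post-dose pulses were related to that value. Four to six animals were used per dose. ED50 was the dose halving muscle activity from the initial value.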

Rattus norvegicus [7] = species: Rattus norvegicus; assay: Compound was tested for the apomorphine antagonistic activity in rats expressed as relative activity
Summary of the method: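 Female Sprague–Dawley rats, groups of four to six. Oral dosing 90 min before apomorphine 1.5 mg/kg sc. Jaw movements recorded via implanted electrodes (mandibulogram).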

| Compound | ED50 (Mus musculus [1]) [mg/kg] | ED50 (Mus musculus [2]) [mg/kg] | Relative activity (Mus musculus [3]) | Relative activity (Mus musculus [4]) | ED50 (Rattus norvegicus [5]) [mg/kg] | Relative activity (Rattus norvegicus [6]) | ED50 (Oryctolagus cuniculus) [mg/kg] | Relative activity (Rattus norvegicus [7]) |
| --- | --- | --- | --- | --- | --- | --- | --- | --- |
| CN1CCCC(COC2=Nc3ccccc3/C(=C/C#N)c3ccccc32)C1 (centres undefined) | 5.92 | > 46.4 | <0.1 | 2.38 | – | – | – | – |
| N#C/C=C1/c2ccccc2N=C(NCCN2CCCC2)c2ccccc21 | > 100 | 4.96 | 0.96 | <0.14 | – | – | – | – |
| CN1CCC(N(C)C2=Nc3ccccc3/C(=C/C#N)c3ccccc32)CC1 | ~31.6 | 13.4 | 0.35 | 0.45 | – | – | – | – |
| CCN1CCN(C2=Nc3ccccc3/C(=C\C#N)c3ccccc32)CC1 | – | – | – | – | > 100 | <0.05 | – | – |
| CN1CCN(CCNC2=Nc3ccccc3/C(=C/C#N)c3ccccc32)CC1 | > 100 | 27.7 | 0.17 | <0.14 | – | – | – | – |
| CCN(CC)CCNC1=Nc2ccccc2/C(=C/C#N)c2ccccc21 | > 100 | 5.72 | 0.83 | <0.14 | – | – | – | – |
| Cc1ccc2c(c1)N=C(N1CCN(C)CC1)c1ccccc1/C2=C/C#N | – | 33.6 | – | – | 51 | 0.1 | 0.25 | – |
| CN(C)CCCOC1=Nc2ccccc2/C(=C/C#N)c2ccccc21 | 24 | > 100 | <0.04 | 0.59 | – | – | – | – |
| CN1CCCC(CNC2=Nc3ccccc3/C(=C/C#N)c3ccccc32)C1 (centres undefined) | ~46.4 | > 100 | <0.04 | 0.3 | – | – | – | – |
| CN1CCC(NC2=Nc3ccccc3/C(=C/C#N)c3ccccc32)CC1 | ~68.1 | > 100 | <0.04 | 0.21 | – | – | – | – |
| CC1CN(C)CCN1C1=Nc2ccccc2/C(=C/C#N)c2ccccc21 (centres undefined) | ~21.5 | ~21.5 | 0.22 | 0.66 | – | – | – | – |
| C[N+]1([O-])CCN(C2=Nc3ccccc3/C(=C\C#N)c3ccccc32)CC1 | 8.75 | – | 0.04 | 1.61 | – | – | – | – |
| N#C/C=C1/c2ccccc2N=C(N2CCN(CCN3CCOC3=O)CC2)c2ccccc21 | 51 | 39.4 | 0.12 | 0.28 | – | – | – | – |
| N#C/C=C1/c2ccccc2N=C(N2CC[N+]([O-])(CCO)CC2)c2ccccc21 | 39 | 10.3 | 0.46 | 0.36 | – | – | – | – |
| N#C/C=C1/c2ccccc2N=C(NCCN2CCCCC2)c2ccccc21 | > 10 | – | – | <1.41 | – | – | – | – |
| CCN1CCN(C2=Nc3ccccc3/C(=C/C#N)c3ccccc32)CC1 | > 21.5 | 2.79 | 1.7 | <0.66 | – | – | – | – |
| C[N+]1([O-])CCCC(COC2=Nc3ccccc3/C(=C/C#N)c3ccccc32)C1 (centres undefined) | > 100 | > 100 | <0.04 | <0.14 | – | – | – | – |
| CN(C)CCNC1=Nc2ccccc2/C(=C/C#N)c2ccccc21 | > 100 | 15.5 | 0.31 | <0.14 | – | – | – | – |
| Cc1ccc2c(c1)N=C(N1CCN(C)CC1)c1ccccc1/C2=C\C#N | ~100 | – | – | – | 10 | 0.5 | 0.014 | – |
| CN(C)CCCNC1=Nc2ccccc2/C(=C/C#N)c2ccccc21 | > 46.4 | > 46.4 | <0.1 | <0.3 | – | – | – | – |
| CN(C)CCOC1=Nc2ccccc2/C(=C/C#N)c2ccccc21 | 24.9 | 34.8 | 0.14 | 0.57 | – | – | – | – |
| N#C/C=C1/c2ccccc2N=C(N2CCC(O)(c3ccccc3)CC2)c2ccccc21 | > 100 | > 46.4 | <0.1 | <0.14 | – | – | – | – |
| CN1CCN(C2=Nc3ccccc3/C(=C\C#N)c3ccccc32)CC1 | – | – | <0.2 | 3 | 32 | 0.16 | ~1 | – |
| CN1CCN(C2=Nc3cc(Cl)ccc3Nc3ccccc32)CC1 [CLOZAPINE] | – | – | 1 | 1 | 5 | 1 | 0.028 | 1 |
